Values after ≈ are worked out from the molar mass of the structure shown. Active and inactive are the calls of the source. No cut-off for these calls is given here.
Legend:
Escherichia coli [1] = assay: Antibacterial activity against Escherichia coli ATCC 11230 after 24 hrs by broth micro dilution method; assay type: functional; conditions: ATCC 11230, 24 h
Staphylococcus aureus = assay: Antibacterial activity against Staphylococcus aureus ATCC 6538 after 24 hrs by broth micro dilution method; assay type: functional; conditions: ATCC 6538, 24 h
Klebsiella pneumoniae [2] = assay: Antibacterial activity against Klebsiella pneumoniae UC57 after 24 hrs by broth micro dilution method; assay type: functional; conditions: UC57, 24 h
Micrococcus luteus [3] = assay: Antibacterial activity against Micrococcus luteus La 2971 after 24 hrs by broth micro dilution method; assay type: functional; conditions: La 2971, 24 h
Listeria monocytogenes [4] = assay: Antibacterial activity against Listeria monocytogenes ATCC 15313 after 24 hrs by broth micro dilution method; assay type: functional; conditions: ATCC 15313, 24 h
Kluyveromyces marxianus = assay: Antifungal activity against Kluyveromyces fragilis NRRL 2415 after 24 hrs by broth micro dilution method; assay type: functional; conditions: NRRL 2415, 24 h
Outline: (§1)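 Broth microdilution was run in cation-adjusted Mueller Hinton Broth. Compounds were dissolved in DMSO at 2 mg mL^-1 and serially diluted two-fold. Yeast precultures were grown in Malt Extract Broth for 48 h. The final inoculum was about 10⁶ cfu mL^-1, and plates were incubated at 37 °C for 24 h. The MIC was read from this series.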

Rhodotorula mucilaginosa [5] = assay: Antifungal activity against Rhodotorula rubra DSM 70403 after 24 hrs by broth micro dilution method; assay type: functional; conditions: DSM 70403, 24 h; outline: as §1
[6] = system: Hanseniaspora guilliermondii; assay: Antifungal activity against Hanseniaspora guilliermondii DSM 3432 after 24 hrs by broth micro dilution method; assay type: functional; conditions: DSM 3432, 24 h; outline: as §1
[7] = Cytotoxicity against human 23132/87 cells assessed as cell viability at 0.1 uM after 24 hrs by MTT assay; assay type: functional; conditions: 23132-87, 24 h, read-out: Activity
Outline: (§2)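 Cells were seeded at 3.10³–5.10³ per well in RPMI 1640 with 10% FBS, 4 mM L-glutamine and penicillin/streptomycin, then held 24 h at 37 °C under 5% CO₂. Ligands (DMSO, final 0.5% v/v) were added at 0.1–100 for 24 or 48 h. MTT was added for 4 h and dissolved in 50% DMF/5% SDS. A570 was read, and cytotoxicity was calculated as 100×(OD treated/OD untreated).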

[8] = Cytotoxicity against human 23132/87 cells assessed as cell viability at 1 uM after 24 hrs by MTT assay; assay type: functional; conditions: 23132-87, 24 h, read-out: Activity; outline: as §2
[9] = Cytotoxicity against human 23132/87 cells assessed as cell viability at 100 uM after 24 hrs by MTT assay; assay type: functional; conditions: 23132-87, 24 h, read-out: Activity; outline: as §2
[10] = Cytotoxicity against human 23132/87 cells assessed as cell viability at 100 uM after 48 hrs by MTT assay; assay type: functional; conditions: 23132-87, 48 h, read-out: Activity; outline: as §2
A549 [11] = assay: Cytotoxicity against human A549 cells assessed as cell viability at 1 uM after 24 hrs by MTT assay; assay type: functional; conditions: A549, 24 h, read-out: Activity; outline: as §2
A549 [12] = assay: Cytotoxicity against human A549 cells assessed as cell viability at 10 uM after 24 hrs by MTT assay; assay type: functional; conditions: A549, 24 h, read-out: Activity; outline: as §2
A549 [13] = assay: Cytotoxicity against human A549 cells assessed as cell viability at 100 uM after 24 hrs by MTT assay; assay type: functional; conditions: A549, 24 h, read-out: Activity; outline: as §2
A549 [14] = assay: Cytotoxicity against human A549 cells assessed as cell viability at 0.1 uM after 48 hrs by MTT assay; assay type: functional; conditions: A549, 48 h, read-out: Activity; outline: as §2
A549 [15] = assay: Cytotoxicity against human A549 cells assessed as cell viability at 1 uM after 48 hrs by MTT assay; assay type: functional; conditions: A549, 48 h, read-out: Activity; outline: as §2
A549 [16] = assay: Cytotoxicity against human A549 cells assessed as cell viability at 10 uM after 48 hrs by MTT assay; assay type: functional; conditions: A549, 48 h, read-out: Activity; outline: as §2
A549 [17] = assay: Cytotoxicity against human A549 cells assessed as cell viability at 100 uM after 48 hrs by MTT assay; assay type: functional; conditions: A549, 48 h, read-out: Activity; outline: as §2
23132-87 [18] = assay: Induction of apoptosis in human 23132/87 cells assessed as DNA fragmentation at 100 uM after 24 hrs by DNA fragmentation assay; assay type: functional, cell-based
Outline: (§3)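 10 × 10⁴ cells were seeded in 6-well plates and treated with ligand for 24 h. Cells were then collected and washed in PBS, and DNA was extracted with a kit. Extracts were run on 1.5% agarose alongside a 100 bp marker, an untreated control and DMSO-treated controls, and ladders were visualized under UV.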

A549 [19] = assay: Induction of apoptosis in human A549 cells assessed as DNA fragmentation at 100 uM after 24 hrs by DNA fragmentation assay; assay type: functional, cell-based; outline: as §3
23132-87 [20] = assay: Induction of apoptosis in human 23132/87 cells assessed as change in nuclear appearance at 100 uM after 24 hrs by hoechst nuclear staining; assay type: functional, cell-based
Outline: (§4)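 Cells grown in 6-well plates were treated for 24 h, washed three times in PBS and fixed in ice-cold methanol for 10 min. They were stained with Hoechst 33258 for 5 min, destained in double-distilled water for 5 min and examined by fluorescence microscopy. Untreated and DMSO-treated cells served as controls.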

A549 [21] = assay: Induction of apoptosis in human A549 cells assessed as change in nuclear appearance at 100 uM after 24 hrs by hoechst nuclear staining; assay type: functional, cell-based; outline: as §4
Calf thymus DNA = assay: Binding affinity to calf thymus DNA assessed as change in electromagnetic spectrum at 500 uM by UV-vis spectroscopy; assay type: nucleic-acid assay; conditions: Bos taurus
Outline: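 CT-DNA was prepared in ddH₂O and judged protein-free by an A260/A280 ratio of 1.8:1. UV–visible absorption spectra of the DNA solution were recorded without ligand and with increasing ligand amounts.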

Escherichia coli [22] = assay: Antibacterial activity against Escherichia coli ATCC 11230 after 24 hrs by agar disk diffusion assay; assay type: functional
Outline: (§5)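 Disk diffusion with sterile 6 mm discs loaded with DMSO solutions of the test agents and placed on inoculated agar. Bacteria were pre-grown in Nutrient Broth at 30 °C for 24 h, and plates were incubated at 35 °C for 24 h. Each plate carried a reference antibiotic disc matched to the organism, and a DMSO-only solvent control was run.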

Klebsiella pneumoniae [23] = assay: Antibacterial activity against Klebsiella pneumoniae UC57 after 24 hrs by agar disk diffusion assay; assay type: functional; outline: as §5
Bacillus cereus = assay: Antibacterial activity against Bacillus cereus ATCC 7064 after 24 hrs by agar disk diffusion assay; assay type: functional; outline: as §5
Micrococcus luteus [24] = assay: Antibacterial activity against Micrococcus luteus La 2971 after 24 hrs by agar disk diffusion assay; assay type: functional; outline: as §5
Proteus vulgaris = assay: Antibacterial activity against Proteus vulgaris ATCC 8427 after 24 hrs by agar disk diffusion assay; assay type: functional; outline: as §5
[25] = system: Mycolicibacterium smegmatis; assay: Antibacterial activity against Mycobacterium smegmatis CCM 2067 after 24 hrs by agar disk diffusion assay; assay type: functional; outline: as §5
Listeria monocytogenes [26] = assay: Antibacterial activity against Listeria monocytogenes ATCC 15313 after 24 hrs by agar disk diffusion assay; assay type: functional; outline: as §5
Pseudomonas aeruginosa = assay: Antibacterial activity against Pseudomonas aeruginosa ATCC 27853 after 24 hrs by agar disk diffusion assay; assay type: functional; outline: as §5
Rhodotorula mucilaginosa [27] = assay: Antifungal activity against Rhodotorula rubra DSM 70403 after 72 hrs by agar disk diffusion assay; assay type: functional
Outline: (§6)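 Sterile 6 mm paper discs were loaded with ligand solution freshly prepared in DMSO and placed on inoculated agar. The inoculum came from broth cultures: bacteria in Nutrient Broth at 30 °C for 24 h, yeasts in Malt Extract Broth for 48 h. Plates were incubated at 35 °C for 24 h (bacteria) or 25 °C for 72 h (yeasts). A DMSO solvent control and a reference antibiotic disc were included on each plate.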

Debaryomyces hansenii = assay: Antifungal activity against Debaryomyces hansenii DSM 70238 after 72 hrs by agar disk diffusion assay; assay type: functional; outline: as §6

SMILES | MIC (Escherichia coli [1]) | MIC (Staphylococcus aureus) | MIC (Klebsiella pneumoniae [2]) | MIC (Micrococcus luteus [3]) | MIC (Listeria monocytogenes [4]) | MIC (Kluyveromyces marxianus) | MIC (Rhodotorula mucilaginosa [5]) | MIC [6] | viability at 0.1 µM [7] | viability at 1 µM [8] | viability at 100 µM [9] | viability at 100 µM [10] | viability at 1 µM (A549 [11]) | viability at 10 µM (A549 [12]) | viability at 100 µM (A549 [13]) | viability at 0.1 µM (A549 [14]) | viability at 1 µM (A549 [15]) | viability at 10 µM (A549 [16]) | viability at 100 µM (A549 [17]) | Activity (23132-87 [18]) | also measured
O=C1CCSCCC(=O)Nc2nc(nc(-c3ccccc3)n2)NC(=O)CCSCCC(=O)Nc2nc(nc(-c3ccccc3)n2)N1 | 25 µg/mL (≈ 37.9 µM) | 25 µg/mL (≈ 37.9 µM) | 12.5 µg/mL (≈ 19 µM) | 12.5 µg/mL (≈ 19 µM) | 25 µg/mL (≈ 37.9 µM) | 6.25 µg/mL (≈ 9.49 µM) | 6.25 µg/mL (≈ 9.49 µM) | 1.56 µg/mL (≈ 2.37 µM) | > 86% | > 86% | > 86% | > 86% | > 86% | > 86% | > 86% | > 86% | > 86% | > 86% | > 86% | inactive | Activity (A549 [19]): inactive; Activity (23132-87 [20]): inactive; Activity (A549 [21]): inactive; Activity (Calf thymus DNA): inactive; inhibition zone (IZ) (Escherichia coli [22]): 10 mm; inhibition zone (IZ) (Klebsiella pneumoniae [23]): 13 mm; inhibition zone (IZ) (Bacillus cereus): 13 mm; inhibition zone (IZ) (Micrococcus luteus [24]): 12 mm; inhibition zone (IZ) (Proteus vulgaris): 11 mm; inhibition zone (IZ) [25]: 9 mm; inhibition zone (IZ) (Listeria monocytogenes [26]): 10 mm; inhibition zone (IZ) (Pseudomonas aeruginosa): 11 mm; inhibition zone (IZ) (Rhodotorula mucilaginosa [27]): 16 mm; inhibition zone (IZ) (Debaryomyces hansenii): 18 mm
O=C1CCSSCCC(=O)Nc2nc(nc(-c3ccccc3)n2)NC(=O)CCSSCCC(=O)Nc2nc(nc(-c3ccccc3)n2)N1 | 25 µg/mL (≈ 34.6 µM) | 12.5 µg/mL (≈ 17.3 µM) | 6.25 µg/mL (≈ 8.65 µM) | 6.25 µg/mL (≈ 8.65 µM) | 25 µg/mL (≈ 34.6 µM) | 1.56 µg/mL (≈ 2.16 µM) | 3.12 µg/mL (≈ 4.32 µM) | 1.56 µg/mL (≈ 2.16 µM) | > 86% | > 86% | > 86% | > 86% | > 86% | > 86% | > 86% | > 86% | > 86% | > 86% | > 86% | inactive | Activity (A549 [19]): inactive; Activity (23132-87 [20]): inactive; Activity (A549 [21]): inactive; Activity (Calf thymus DNA): inactive; inhibition zone (IZ) (Escherichia coli [22]): 10 mm; inhibition zone (IZ) (Klebsiella pneumoniae [23]): 16 mm; inhibition zone (IZ) (Bacillus cereus): 15 mm; inhibition zone (IZ) (Micrococcus luteus [24]): 17 mm; inhibition zone (IZ) (Proteus vulgaris): 13 mm; inhibition zone (IZ) [25]: 11 mm; inhibition zone (IZ) (Listeria monocytogenes [26]): 10 mm; inhibition zone (IZ) (Pseudomonas aeruginosa): 11 mm; inhibition zone (IZ) (Rhodotorula mucilaginosa [27]): 21 mm; inhibition zone (IZ) (Debaryomyces hansenii): 22 mm
O=C1CSCC(=O)Nc2nc(nc(-c3ccccc3)n2)NC(=O)CSCC(=O)Nc2nc(nc(-c3ccccc3)n2)N1 | 25 µg/mL (≈ 41.5 µM) | 12.5 µg/mL (≈ 20.7 µM) | 12.5 µg/mL (≈ 20.7 µM) | 12.5 µg/mL (≈ 20.7 µM) | 25 µg/mL (≈ 41.5 µM) | 6.25 µg/mL (≈ 10.4 µM) | 6.25 µg/mL (≈ 10.4 µM) | 1.56 µg/mL (≈ 2.59 µM) | > 86% | > 86% | > 86% | > 86% | > 86% | > 86% | > 86% | > 86% | > 86% | > 86% | > 86% | inactive | Activity (A549 [19]): inactive; Activity (23132-87 [20]): inactive; Activity (A549 [21]): inactive; Activity (Calf thymus DNA): inactive; inhibition zone (IZ) (Escherichia coli [22]): 10 mm; inhibition zone (IZ) (Klebsiella pneumoniae [23]): 13 mm; inhibition zone (IZ) (Bacillus cereus): 14 mm; inhibition zone (IZ) (Micrococcus luteus [24]): 14 mm; inhibition zone (IZ) (Proteus vulgaris): 12 mm; inhibition zone (IZ) [25]: 10 mm; inhibition zone (IZ) (Listeria monocytogenes [26]): 10 mm; inhibition zone (IZ) (Pseudomonas aeruginosa): 9 mm; inhibition zone (IZ) (Rhodotorula mucilaginosa [27]): 17 mm; inhibition zone (IZ) (Debaryomyces hansenii): 18 mm

From ChEMBL document CHEMBL1156002, “Synthesis, Raman, FT-IR, NMR spectroscopic characterization, antimicrobial activity, cytotoxicity and DNA binding of new mixed aza-oxo-thia macrocyclic compounds” (2009)
